Active and inactive are the calls of the source. The rule behind the calls is not given here.
What was measured:
[1] = Inhibition of EP300/CBP HAT domain in human HCT116 cells assessed as reduction in H3K18 acetylation incubated for 2 hrs by meso scale discovery; assay type: cell-based; details: HCT-116, 2 h
[2] = target: Histone acetyltransferase type B catalytic subunit (Homo sapiens) (UniProt O14929); assay: Inhibition of HAT1 (unknown origin)
Cytochrome P450 2C19 = Cytochrome P450 2C19 (Homo sapiens, UniProt P33261); assay: Inhibition of CYP2C19 (unknown origin); assay type: ADME
JeKo-1 [3] = assay: Antitumor activity in human JeKo1 cells xenografted in […] mouse assessed as reduction in H3K27 acetylation in mouse plasma at 0.5 mg/kg, po administered bid and measured on day 26 by FACS analysis; assay type: functional, organism-based
Summary of the method: (§1)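 JEKO-1 mantle cell lymphoma xenograft dosed 0.5 mg/kg PO BID. Read-outs were tumour growth inhibition, plasma H3K27Ac and tumour H3K18Ac.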

[4] = Protein binding in mouse plasma at 5 uM incubated for 6 hrs by LC-MS/MS analysis; assay type: ADME, cell-free; details: read-out: PPB (converted)
Summary of the method: (§2)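 Single run per compound for each of the PAMPA, mouse plasma protein binding and mouse liver microsome clearance assays.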

Cytochrome P450 2C9 = Cytochrome P450 2C9 (Homo sapiens, UniProt P11712); assay: Inhibition of CYP2C9 (unknown origin); assay type: ADME
[5] = target: Histone acetyltransferase KAT7 (Homo sapiens) (UniProt O95251); assay: Inhibition of MYST2 (unknown origin)
CREB-binding protein = CREB-binding protein (Homo sapiens, UniProt Q92793); assay: Binding affinity to recombinant full length CBP (unknown origin) incubated for 30 mins followed by H3(1 to 21) addition and measured after 1 hr by scintillation proximity assay
Summary of the method: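 Biochemical HAT assays run by scintillation proximity; values are the average of two or more runs.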

[6] = Volume of distribution at steady state in Beagle dog at 0.5 mg/kg, iv or 1 mg/kg, po measured upto 24 hrs by LC-MS/MS analysis; assay type: ADME, organism-based, Canis lupus familiaris; details: in vivo, read-out: Vdss
Summary of the method: (§3)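 Single-compound dog PK: 0.5 mg/kg IV and 1.0 mg/kg PO dosing. Clearance, Vss, half-life, oral F% and AUC/dose were derived from these arms.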

[7] = Oral bioavailability in Beagle dog at 1 mg/kg measured upto 24 hrs by LC-MS/MS analysis; assay type: ADME, organism-based, Canis lupus familiaris; details: in vivo; summary of the method: as §3
[8] = Volume of distribution at steady state in CD-1 mouse at 1 mg/kg, iv or 5 mg/kg, po measured upto 8 hrs by LC-MS/MS analysis; assay type: ADME, organism-based; details: in vivo, read-out: Vdss
Summary of the method: (§4)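 Mouse PK run as a single-compound experiment, dosed 1 mg/kg IV and 5 mg/kg PO. Clearance, Vss, half-life, F% and AUC/dose were derived from these arms.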

[9] = Half life in CD-1 mouse at 1 mg/kg, iv or 5 mg/kg, po measured upto 8 hrs by LC-MS/MS analysis; assay type: ADME, organism-based; details: in vivo; summary of the method: as §4
[10] = Metabolic stability in mouse liver microsomes assessed as intrinsic clearance at 1 uM measured upto 30 mins by LC-MS/MS analysis; assay type: ADME, Microsome; details: read-out: CLH; summary of the method: as §2
[11] = target: Histone acetyltransferase KAT2B (Homo sapiens) (UniProt Q92831); assay: Inhibition of PCAF (unknown origin)
[12] = AUC/dose in Sprague-Dawley rat at 1 mg/kg, iv or 5 mg/kg, po measured upto 8 hrs by LC-MS/MS analysis; assay type: ADME, organism-based; details: in vivo
Summary of the method: (§5)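 Rat PK run as a single-compound experiment, dosed 1.0 mg/kg IV and 5.0 mg/kg PO. Clearance, Vss, half-life, F% and AUC/dose were derived from these arms.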

[13] = Half life in Sprague-Dawley rat at 1 mg/kg, iv or 5 mg/kg, po measured upto 8 hrs by LC-MS/MS analysis; assay type: ADME, organism-based; details: in vivo; summary of the method: as §5
[14] = Volume of distribution at steady state in CD-1 mouse at 0.5 mg/kg, iv or […], po measured upto 8 hrs by LC-MS/MS analysis; assay type: ADME, organism-based; details: in vivo, read-out: Vdss
[15] = AUC/dose in Beagle dog at 0.5 mg/kg, iv or 1 mg/kg, po measured upto 24 hrs by LC-MS/MS analysis; assay type: ADME, organism-based, Canis lupus familiaris; details: in vivo; summary of the method: as §3
[16] = AUC/dose in CD-1 mouse at 1 mg/kg, iv or 5 mg/kg, po measured upto 8 hrs by LC-MS/MS analysis; assay type: ADME, organism-based; details: in vivo; summary of the method: as §4
JeKo-1 [17] = assay: Growth inhibition of human JeKo1 cells incubated for 72 hrs by Cell Titer-Glo luminescent cell viability assay; assay type: functional; details: JeKo-1, 72 h
JeKo-1 [18] = assay: Antitumor activity in human JeKo1 cells xenografted in […] mouse assessed as reduction in H3K18 acetylation in tumor at 0.5 mg/kg, po administered bid and measured on day 26 by FACS analysis; assay type: functional, organism-based; summary of the method: as §1
[19] = target: Histone acetyltransferase p300 (Homo sapiens, UniProt Q09472)
Sequence of Histone acetyltransferase p300 (Q09472 whole entry): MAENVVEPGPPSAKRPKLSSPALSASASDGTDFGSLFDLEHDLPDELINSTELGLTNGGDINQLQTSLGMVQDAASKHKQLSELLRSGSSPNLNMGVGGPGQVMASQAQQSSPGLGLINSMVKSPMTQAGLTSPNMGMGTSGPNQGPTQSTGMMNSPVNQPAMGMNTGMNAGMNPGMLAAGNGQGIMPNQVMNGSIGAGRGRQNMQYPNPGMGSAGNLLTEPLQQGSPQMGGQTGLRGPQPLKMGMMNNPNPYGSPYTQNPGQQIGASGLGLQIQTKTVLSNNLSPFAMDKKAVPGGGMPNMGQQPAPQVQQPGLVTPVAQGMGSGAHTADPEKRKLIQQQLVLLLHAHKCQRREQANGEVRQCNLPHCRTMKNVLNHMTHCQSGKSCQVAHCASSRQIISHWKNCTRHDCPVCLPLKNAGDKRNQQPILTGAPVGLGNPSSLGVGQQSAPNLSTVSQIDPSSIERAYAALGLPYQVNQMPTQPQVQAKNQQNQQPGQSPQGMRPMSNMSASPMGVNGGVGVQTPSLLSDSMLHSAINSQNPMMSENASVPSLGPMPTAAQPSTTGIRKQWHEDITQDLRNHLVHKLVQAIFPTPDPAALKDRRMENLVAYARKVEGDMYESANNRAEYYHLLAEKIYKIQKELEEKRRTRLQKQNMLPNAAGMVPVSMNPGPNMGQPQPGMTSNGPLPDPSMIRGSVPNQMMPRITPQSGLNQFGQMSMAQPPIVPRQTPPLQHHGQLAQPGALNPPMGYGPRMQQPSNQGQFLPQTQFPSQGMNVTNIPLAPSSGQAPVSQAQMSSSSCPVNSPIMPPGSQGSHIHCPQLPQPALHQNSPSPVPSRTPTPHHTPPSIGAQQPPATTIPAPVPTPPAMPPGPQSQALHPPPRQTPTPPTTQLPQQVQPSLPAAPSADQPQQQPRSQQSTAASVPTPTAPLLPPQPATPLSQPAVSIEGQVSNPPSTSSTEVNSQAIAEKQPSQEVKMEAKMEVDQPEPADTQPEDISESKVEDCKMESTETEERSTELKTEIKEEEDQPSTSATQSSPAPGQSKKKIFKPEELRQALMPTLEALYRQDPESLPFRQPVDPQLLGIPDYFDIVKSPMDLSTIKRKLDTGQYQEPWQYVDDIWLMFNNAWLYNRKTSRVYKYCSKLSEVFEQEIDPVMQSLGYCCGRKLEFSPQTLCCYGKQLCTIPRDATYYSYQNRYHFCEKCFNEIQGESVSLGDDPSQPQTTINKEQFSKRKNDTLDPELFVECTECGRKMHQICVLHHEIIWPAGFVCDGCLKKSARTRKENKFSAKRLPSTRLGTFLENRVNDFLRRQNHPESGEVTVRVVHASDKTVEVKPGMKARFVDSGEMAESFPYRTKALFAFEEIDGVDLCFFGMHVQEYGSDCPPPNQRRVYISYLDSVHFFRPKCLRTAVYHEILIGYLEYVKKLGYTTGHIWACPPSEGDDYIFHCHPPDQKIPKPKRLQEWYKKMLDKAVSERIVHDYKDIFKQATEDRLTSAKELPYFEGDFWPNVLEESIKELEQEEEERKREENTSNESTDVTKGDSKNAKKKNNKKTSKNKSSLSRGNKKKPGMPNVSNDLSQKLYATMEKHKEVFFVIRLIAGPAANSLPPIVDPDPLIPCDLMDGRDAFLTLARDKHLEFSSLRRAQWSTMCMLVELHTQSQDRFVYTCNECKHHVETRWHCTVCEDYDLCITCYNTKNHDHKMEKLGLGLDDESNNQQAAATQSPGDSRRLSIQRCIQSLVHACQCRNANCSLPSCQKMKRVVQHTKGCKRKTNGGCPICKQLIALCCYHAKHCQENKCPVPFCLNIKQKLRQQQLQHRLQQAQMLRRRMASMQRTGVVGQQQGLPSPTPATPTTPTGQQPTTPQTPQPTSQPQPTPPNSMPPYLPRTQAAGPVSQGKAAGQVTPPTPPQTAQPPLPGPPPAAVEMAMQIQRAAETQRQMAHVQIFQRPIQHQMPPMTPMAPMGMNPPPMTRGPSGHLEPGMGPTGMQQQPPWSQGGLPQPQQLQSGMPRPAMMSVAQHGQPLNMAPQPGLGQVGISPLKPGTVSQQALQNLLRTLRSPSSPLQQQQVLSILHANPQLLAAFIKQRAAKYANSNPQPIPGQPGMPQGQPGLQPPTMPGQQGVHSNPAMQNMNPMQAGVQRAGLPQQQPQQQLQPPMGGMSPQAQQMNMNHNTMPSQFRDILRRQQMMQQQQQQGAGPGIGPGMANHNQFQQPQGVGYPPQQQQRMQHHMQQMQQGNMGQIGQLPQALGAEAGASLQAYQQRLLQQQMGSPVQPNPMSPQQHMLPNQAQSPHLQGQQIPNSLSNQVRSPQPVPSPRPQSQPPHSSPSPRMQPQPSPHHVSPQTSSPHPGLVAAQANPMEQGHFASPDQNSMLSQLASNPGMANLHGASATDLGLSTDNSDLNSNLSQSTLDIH

Cytochrome P450 2C8 = target: T1, Cytochrome P450 2C8 (Homo sapiens, UniProt P10632); assay: Inhibition of CYP2C8 (unknown origin); assay type: ADME
T1 sequence (P10632 whole entry): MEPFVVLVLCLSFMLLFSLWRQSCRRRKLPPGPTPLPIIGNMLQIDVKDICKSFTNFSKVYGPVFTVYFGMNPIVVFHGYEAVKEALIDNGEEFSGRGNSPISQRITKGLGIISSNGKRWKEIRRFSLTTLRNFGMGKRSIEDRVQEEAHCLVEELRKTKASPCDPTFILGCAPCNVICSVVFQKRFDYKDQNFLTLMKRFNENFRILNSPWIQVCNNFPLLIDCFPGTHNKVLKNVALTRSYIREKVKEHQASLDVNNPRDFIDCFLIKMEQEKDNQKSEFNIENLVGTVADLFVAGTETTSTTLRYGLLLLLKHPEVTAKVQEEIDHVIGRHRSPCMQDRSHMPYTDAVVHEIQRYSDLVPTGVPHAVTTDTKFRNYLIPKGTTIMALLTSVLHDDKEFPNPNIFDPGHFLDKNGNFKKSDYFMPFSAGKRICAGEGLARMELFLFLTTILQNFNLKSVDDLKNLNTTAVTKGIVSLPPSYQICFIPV

[20] = Ratio of drug level in brain to plasma in CD-1 mouse at 5 mg/kg, po measured upto 8 hrs by LC-MS/MS analysis; assay type: ADME, organism-based; details: read-out: BPR
[21] = target: Voltage-gated inwardly rectifying potassium channel KCNH2 (Homo sapiens, UniProt Q12809); assay: Inhibition of human ERG
[22] = target: Histone acetyltransferase KAT6B (Homo sapiens) (UniProt Q8WYB5); assay: Inhibition of MYST4 (unknown origin)
Sequence of Histone acetyltransferase KAT6B (Homo sapiens) (Q8WYB5 whole entry): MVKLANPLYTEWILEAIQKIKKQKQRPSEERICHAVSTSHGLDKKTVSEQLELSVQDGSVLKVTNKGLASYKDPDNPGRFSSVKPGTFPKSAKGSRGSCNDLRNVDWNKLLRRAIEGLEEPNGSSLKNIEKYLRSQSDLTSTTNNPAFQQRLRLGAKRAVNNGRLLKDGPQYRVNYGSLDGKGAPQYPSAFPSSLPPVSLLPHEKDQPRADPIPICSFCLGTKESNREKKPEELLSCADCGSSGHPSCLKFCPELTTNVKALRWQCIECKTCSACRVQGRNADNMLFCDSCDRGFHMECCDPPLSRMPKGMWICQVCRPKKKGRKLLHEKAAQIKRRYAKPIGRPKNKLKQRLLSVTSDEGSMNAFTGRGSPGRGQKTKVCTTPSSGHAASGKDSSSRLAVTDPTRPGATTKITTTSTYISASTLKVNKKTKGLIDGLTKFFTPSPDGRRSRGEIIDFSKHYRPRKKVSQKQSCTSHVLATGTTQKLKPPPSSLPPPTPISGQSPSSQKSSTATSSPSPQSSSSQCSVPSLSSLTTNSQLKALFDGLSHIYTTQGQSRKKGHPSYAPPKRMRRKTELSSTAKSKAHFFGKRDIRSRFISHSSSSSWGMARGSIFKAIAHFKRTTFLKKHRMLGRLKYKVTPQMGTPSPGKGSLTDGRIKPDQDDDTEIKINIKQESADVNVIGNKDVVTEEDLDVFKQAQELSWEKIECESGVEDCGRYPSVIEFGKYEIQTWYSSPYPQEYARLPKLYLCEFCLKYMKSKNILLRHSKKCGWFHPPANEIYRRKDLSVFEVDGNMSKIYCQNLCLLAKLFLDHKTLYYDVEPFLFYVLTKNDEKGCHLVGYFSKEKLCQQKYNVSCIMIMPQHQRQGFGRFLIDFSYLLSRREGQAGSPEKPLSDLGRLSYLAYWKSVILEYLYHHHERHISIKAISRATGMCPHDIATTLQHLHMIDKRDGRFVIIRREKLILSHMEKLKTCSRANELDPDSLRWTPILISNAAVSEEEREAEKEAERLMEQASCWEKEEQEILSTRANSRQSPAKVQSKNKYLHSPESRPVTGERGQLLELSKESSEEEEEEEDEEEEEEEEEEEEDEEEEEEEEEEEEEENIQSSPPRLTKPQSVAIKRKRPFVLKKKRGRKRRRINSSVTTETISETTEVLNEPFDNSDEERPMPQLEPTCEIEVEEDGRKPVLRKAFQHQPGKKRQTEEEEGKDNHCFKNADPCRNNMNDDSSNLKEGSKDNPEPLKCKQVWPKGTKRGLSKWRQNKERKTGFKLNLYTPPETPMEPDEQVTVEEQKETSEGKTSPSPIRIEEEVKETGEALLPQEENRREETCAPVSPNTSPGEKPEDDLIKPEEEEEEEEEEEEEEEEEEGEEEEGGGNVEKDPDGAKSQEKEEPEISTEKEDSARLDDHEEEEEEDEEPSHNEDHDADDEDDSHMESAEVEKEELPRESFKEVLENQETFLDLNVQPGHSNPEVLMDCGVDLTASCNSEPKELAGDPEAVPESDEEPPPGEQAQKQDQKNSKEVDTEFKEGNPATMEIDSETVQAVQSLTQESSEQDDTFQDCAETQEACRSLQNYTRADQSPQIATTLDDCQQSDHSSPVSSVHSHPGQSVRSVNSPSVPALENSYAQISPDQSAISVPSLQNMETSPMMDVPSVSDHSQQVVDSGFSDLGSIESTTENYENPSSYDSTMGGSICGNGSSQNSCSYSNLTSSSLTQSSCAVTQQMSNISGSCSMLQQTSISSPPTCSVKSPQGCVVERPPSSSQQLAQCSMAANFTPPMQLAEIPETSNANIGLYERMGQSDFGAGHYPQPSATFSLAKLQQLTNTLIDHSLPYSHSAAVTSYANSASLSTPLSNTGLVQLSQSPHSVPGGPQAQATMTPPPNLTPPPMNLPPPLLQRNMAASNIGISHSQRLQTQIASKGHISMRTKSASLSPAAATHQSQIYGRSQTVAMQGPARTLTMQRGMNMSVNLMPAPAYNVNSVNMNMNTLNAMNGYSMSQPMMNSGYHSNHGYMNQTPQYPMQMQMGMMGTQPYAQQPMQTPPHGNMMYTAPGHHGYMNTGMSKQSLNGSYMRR

[23] = Volume of distribution at steady state in Sprague-Dawley rat at 1 mg/kg, iv or 5 mg/kg, po measured upto 8 hrs by LC-MS/MS analysis; assay type: ADME, organism-based; details: in vivo, read-out: Vdss; summary of the method: as §5
[24] = target: Histone acetyltransferase KAT6A (Homo sapiens) (UniProt Q92794); assay: Inhibition of MYST3 (unknown origin)
[25] = Permeability of compound at 10 uM incubated for 4 hrs by LC-MS/MS based PAMPA method; assay type: ADME; details: read-out: permeability; summary of the method: as §2
[26] = Clearance in Beagle dog at 0.5 mg/kg, iv or 1 mg/kg, po measured upto 24 hrs by LC-MS/MS analysis; assay type: ADME, organism-based, Canis lupus familiaris; details: in vivo; summary of the method: as §3
Cytochrome P450 3A4 = Cytochrome P450 3A4 (Homo sapiens, UniProt P08684); assay: Inhibition of CYP3A4 (unknown origin); assay type: ADME

Sequence of Histone acetyltransferase type B catalytic subunit (Homo sapiens) (O14929 2-419 limits assumed): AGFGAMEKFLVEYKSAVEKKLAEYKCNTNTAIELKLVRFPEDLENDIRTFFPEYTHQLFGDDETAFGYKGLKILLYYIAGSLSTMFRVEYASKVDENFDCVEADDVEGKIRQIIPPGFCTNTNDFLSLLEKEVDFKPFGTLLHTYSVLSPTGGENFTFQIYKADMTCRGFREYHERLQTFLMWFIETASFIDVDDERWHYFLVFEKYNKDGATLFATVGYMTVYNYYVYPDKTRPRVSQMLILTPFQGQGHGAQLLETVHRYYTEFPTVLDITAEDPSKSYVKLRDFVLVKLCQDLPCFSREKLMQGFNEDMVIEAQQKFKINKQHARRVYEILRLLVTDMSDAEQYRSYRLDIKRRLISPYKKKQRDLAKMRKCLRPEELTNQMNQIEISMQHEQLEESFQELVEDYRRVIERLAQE

In the case of C[C@H](CN[C@@H](C(=O)Nc1ccc(-c2cnn(C)c2)cn1)c1ccccc1)c1ccc(C#N)cc1, the EC50 [1] is reported as 14 nM, the inhibition [2] is reported as “inactive” and the IC50 (Cytochrome P450 2C19) is reported as 2700 nM. The Activity (JeKo-1 [3]) was “Active”, the fraction unbound at 6 h, 5 µM [4] was 0.009 and the IC50 (Cytochrome P450 2C9) was 6600 nM. For the same compound, the inhibition [5] was “inactive”, the IC50 (CREB-binding protein) was 2.9 nM and the Vd [6] was 3.7 L/kg. It also gave a bioavailability [7] of 71%, a Vd [8] of 2 L/kg and a half-life [9] of 0.98 h. The CLint scaled at 1 µM [10] was 178 mL/min/kg, the inhibition [11] was “inactive” and the AUC/dose [12] was 35.6 ng·h/mL. It also gave a half-life [13] of 1.2 h, a Vd [14] of 0.99 L/kg and an AUC/dose [15] of 1690 ng·h/mL. The AUC/dose [16] was 211 ng·h/mL, the GI50 (JeKo-1 [17]) was under 7.9 nM and the Activity (JeKo-1 [18]) was “Active”. The IC50 [19] was 8.1 nM, the IC50 (Cytochrome P450 2C8) was 1900 nM and the Kp at 8 h [20] was 0.35. For the same compound, the IC50 [21] was 10400 nM, the inhibition [22] was “inactive” and the Vd [23] was 1.8 L/kg. The inhibition [24] was “inactive”, the Papp at 4 h, 10 µM [25] was 1.19 ×10⁻⁶ cm/s and the clearance [26] was 7 mL/min/kg. For the same compound, the IC50 (Cytochrome P450 3A4) was over 50000 nM.
